Reference: ChEMBL document CHEMBL1121663, “(Acylaryloxy)acetic acid diuretics. 3. 2,3-Dihydro-5-acyl-2-benzofurancarboxylic acids, a new class of uricosuric diuretics” (1981)
Where “and” joins values, the source holds several entries; their conditions need not be identical. Identical values can stand only once.

How the values were obtained:
[1] = tested on: Canis familiaris; test: Compound was tested for diuretic activity in dogs at 5 mg/kg dose after intravenous administration measured as microequivalent of Na+/minute; 3/84 (Control/Drug treated); assay type: functional, Canis lupus familiaris, Urine
[2] = tested on: Canis familiaris; test: Compound was tested for diuretic activity in dogs at 5 mg/kg dose after intravenous administration, activity is expressed as urine volume; 0.4/2; assay type: functional, Canis lupus familiaris
[3] = tested on: Rattus norvegicus; test: Natriuretic activity in rats at 27 mg/kg of dosage; mequiv of Na; assay type: functional
Method in brief: (§1)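 Rats housed three per metabolism cage received placebo vehicle or compound as a suspension in a final volume of 5.0 mL orally, with placebo groups run concurrently. Urine was collected over 0–5 h and analysed for Na+, K+ and Cl− by standard methods. Values are mequiv per cage, given as geometric means of three cages per dose level.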

[4] = tested on: Rattus norvegicus; test: Natriuretic activity in rats at 3 mg/kg of dosage; mequiv of Na; assay type: functional; method in brief: as §1
[5] = tested on: Rattus norvegicus; test: Natriuretic activity in rats at 81 mg/kg of dosage; mequiv of Na; assay type: functional; method in brief: as §1
[6] = tested on: Rattus norvegicus; test: Natriuretic activity in rats at 9 mg/kg of dosage; mequiv of Na; assay type: functional; method in brief: as §1
[7] = tested on: Pan troglodytes; test: Compound was tested for natriuretic activity in chimpanzee at 5 mg/kg dose activity is measured as microequivalent of Na+/minute; muequiv of Na+/min; assay type: functional
Method in brief: (§2)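 Inulin iv gave GFR; urate and inulin clearances and Na+, K+, Cl- excretion were measured by AutoAnalyzer. Controls were three 20-min periods; compound was given orally in aqueous solution via nasal catheter. Response was the mean of eight 15-20 min periods, reported as treatment minus control from single experiments.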

[8] = tested on: Canis familiaris; test: Compound was tested for diuretic activity in dogs at 5 mg/kg dose after intravenous administration, activity is expressed as urine volume
[9] = Compound was tested for natriuretic activity in chimpanzee at 5 mg/kg dose activity is measured as ratio of clearance of urate / […]; Curate/Cinulin; assay type: functional; method in brief: as §2
[10] = tested on: Canis familiaris; test: Compound was tested for diuretic activity in dogs at 5 mg/kg dose after intravenous administration, activity is expressed as urine volume; 1/6; assay type: functional, Canis lupus familiaris
[11] = tested on: Canis familiaris; test: Compound was tested for diuretic activity in dogs at 5 mg/kg dose after intravenous administration measured as microequivalent of Na+/minute; 4/193 (Control/Drug treated); assay type: functional, Canis lupus familiaris, Urine
[12] = tested on: Canis familiaris; test: Compound was tested for diuretic activity in dogs at 5 mg/kg dose after oral administration measured as microequivalent of Cl-/minute; assay type: functional, Canis lupus familiaris, Urine
Method in brief: (§3)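 Oral dog test: water loading (250 mL po, then 500 mL 1 h later). One hour later bladders were emptied by catheter and compound or placebo given in gelatin capsules. Dogs were kept in metabolism cages. Voided urine plus catheterized bladder urine was pooled at 5 h, and Na+, K+ and Cl- were measured by standard methods. Geometric means are reported.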

[13] = tested on: Canis familiaris; test: Compound was tested for diuretic activity in dogs at 5 mg/kg dose after oral administration measured as microequivalent of K+/minute; assay type: functional, Canis lupus familiaris, Urine; method in brief: as §3
[14] = tested on: Canis familiaris; test: Compound was tested for diuretic activity in dogs at 5 mg/kg dose after oral administration measured as microequivalent of Na+/minute; assay type: functional, Canis lupus familiaris, Urine; method in brief: as §3
[15] = tested on: Canis familiaris; test: Compound was tested for diuretic activity in dogs at 5 mg/kg dose after intravenous administration measured as microequivalent of Cl-/minute; 9/510 (Control/Drug treated); assay type: functional, Canis lupus familiaris, Urine
Method in brief: (§4)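 Intravenous dog clearance study. A priming iv injection of 1.5 mL/kg isoosmotic pH 7.4 phosphate buffer (20 mg PO4/kg) was given first. This was followed by infusion of 3 mL/min pH 7.4 buffer containing 4% mannitol (6.9 mg PO4/min) throughout the experiment. Urinary Na+, K+ and Cl- were measured by standard methods. Each value is the mean of the two highest consecutive 15-min collections.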

[16] = tested on: Canis familiaris; test: Compound was tested for diuretic activity in dogs at 5 mg/kg dose after intravenous administration measured as microequivalent of K+/minute; 5/19 (Control/Drug treated); assay type: functional, Canis lupus familiaris, Urine; method in brief: as §4
[17] = tested on: Canis familiaris; test: Diuretic activity in dogs following 5 mg/kg oral administration.
[18] = tested on: Canis familiaris; test: Compound was tested for diuretic activity in dogs at 5 mg/kg dose after intravenous administration measured as microequivalent of Cl-/minute; 7/1385 (Control/Drug treated); assay type: functional, Canis lupus familiaris, Urine; method in brief: as §4
[19] = tested on: Pan troglodytes; test: Compound was tested for natriuretic activity in chimpanzee measured as microequivalent of Na+/minute at 1 mg/kg; mequiv of Na; assay type: functional; method in brief: as §2
[20] = tested on: Pan troglodytes; test: Compound was tested for natriuretic activity in chimpanzee measured as microequivalent of Na+/minute at 1.0 mg/kg dose; mequiv of Na; assay type: functional; method in brief: as §2
[21] = tested on: Pan troglodytes; test: Compound was tested for natriuretic activity in chimpanzee measured as microequivalent of Na+/minute at 0 mg/kg; mequiv of Na; assay type: functional; method in brief: as §2
[22] = tested on: Pan troglodytes; test: Compound was tested for natriuretic activity in chimpanzee measured as microequivalent of Na+/minute at 0.0312 mg/kg; mequiv of Na; assay type: functional; method in brief: as §2
[23] = tested on: Pan troglodytes; test: Compound was tested for natriuretic activity in chimpanzee measured as microequivalent of Na+/minute at 10 mg/kg; mequiv of Na; assay type: functional; method in brief: as §2
[24] = Activity is measured as ratio of clearance of urate / […] at 0 mg/kg; Curate/Cinulin; assay type: functional
Method in brief: (§5)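 Inulin iv gave GFR, and urate clearance was measured by AutoAnalyzer. Controls came from three 20-min periods. Aqueous compound was given orally by nasal catheter, and the response was averaged over eight 15-20 min periods. Values are treatment minus control from single experiments.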

[25] = Activity is measured as ratio of clearance of urate / […] at 0.0312 mg/kg; Curate/Cinulin; assay type: functional; method in brief: as §5
[26] = Activity is measured as ratio of clearance of urate / […] at 1.0 mg/kg dose; Curate/Cinulin; assay type: functional; method in brief: as §5
[27] = Activity is measured as ratio of clearance of urate / […] at 10 mg/kg; Curate/Cinulin; assay type: functional; method in brief: as §5
[28] = organism: Pan troglodytes; test: Compound was tested for natriuretic activity in chimpanzee measured as microequivalent of Na+/minute at […]; mequiv of Na; assay type: functional; method in brief: as §2
[29] = tested on: Canis familiaris; test: Compound was tested for diuretic activity in dogs at 5 mg/kg dose after intravenous administration measured as microequivalent of Na+/minute; 46/767 (Control/Drug treated); assay type: functional, Canis lupus familiaris, Urine

| SMILES | Oral activity [3] | Oral activity [4] | Oral activity [5] | Oral activity [6] | Oral activity [7] | Ratio [9] | also measured |
| --- | --- | --- | --- | --- | --- | --- | --- |
| CC(=O)c1cc2c(c(Cl)c1Cl)OC(C(=O)O)C2 (configuration not stated) | 76 | 13 | 161 | 26 |  |  | Oral activity [1]: 3; Urine volume [2]: 0.4 mL/min |
| O=C(c1cccs1)c1cc2c(c(Cl)c1Cl)OC(c1nnn[nH]1)C2 (configuration not stated) | 16 | 13 | 29 | 16 |  |  |  |
| O=C(c1cccs1)c1cc2c(c(Cl)c1Cl)OC(CO)C2 (configuration not stated) | 68 | 16 | 72 | 45 |  |  |  |
| NS(=O)(=O)c1cc(C(=O)O)c(NCc2ccco2)cc1Cl [FUROSEMIDE] | 125 | 6 | 234 | 7 | 1035 | -0.02 | Urine volume [8]: 700 mL |
| O=C(c1ccc2c(c1)CC(C(=O)O)O2)c1cccs1 (configuration not stated) | 7 | 6 | 22 | 4 |  |  | Urine volume [10]: 1 mL/min; Na+ excretion [11]: 193 µequiv/min |
| O=C(O)c1cc2cc(C(=O)c3cccs3)c(Cl)c(Cl)c2o1 | 88 | 32 | 131 | 62 | 396 | 0.061 | Oral activity [12]: 9.8; Oral activity [13]: 1.6; Oral activity [14]: 6.9; Cl- excretion [15]: 510 µequiv/min; K+ excretion [16]: 19 µequiv/min; Urine volume [17]: 270 mL |
| O=C(c1cccs1)c1cc2c(c(Cl)c1Cl)O[C@H](C(=O)O)C2 | 283 | 177 | 339 | 251 | 1451 | 0.132 | Oral activity [12]: 53.7; Oral activity [13]: 8.3; Oral activity [14]: 46; Cl- excretion [18]: 1380 µequiv/min; Urine volume [17]: 501 mL |
| O=C(c1cccs1)c1cc2c(c(Cl)c1Cl)O[C@@H](C(=O)O)C2 |  |  |  |  |  |  | Oral activity [19]: 711 and 637; Oral activity [20]: 540; Oral activity [21]: 26; Oral activity [22]: 256; Oral activity [23]: 622 and 482; Ratio [24]: 0.013; Ratio [25]: 0.01; Ratio [26]: -0.019; Ratio [27]: 0.376 and 0.358; Oral activity [28]: 492 |
| O=C(c1cnsn1)c1cc2c(c(Cl)c1Cl)OC(C(=O)O)C2 (configuration not stated) | 230 | 38 | 284 | 82 | 88 | 0.096 | Na+ excretion [29]: 767 µequiv/min |
